Values belong to the compound of their own block, whether it stands above or below them. The source made the active and inactive calls.
What was measured:
[1] = Cytotoxicity in human HepDE19 cells assessed as reduction in cell viability incubated for 5 days by CCK8 assay; assay type: cell-based
Summary of the method: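 HepDE19 cells were grown in DMEM-F12 with 10% FBS, penicillin/streptomycin and 0.5 mg/mL G418, then seeded at 5 × 10^3 cells/well. Compound exposure lasted 5 days. Viability was read with CCK-8 after 2 h at 37 °C, measuring OD450 and OD630. CC50 was the concentration killing 50% of cells; duplicate runs.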

[2] = Induction of CYP3A4 gene expression in cryopreserved human hepatocytes assessed as increase in CYP3A4 mRNA level at 10 uM incubated for 24 hrs by qRT-PCR analysis relative to rifampicin; assay type: ADME, cell-based
Summary of the method: (§1)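 Cryopreserved hepatocytes from one human donor were seeded at 1 × 10^6 cells/mL and cultured 24 h in serum-free Williams E. Compounds at 0.1, 1.0 and 10 µM (0.1% DMSO) were added in triplicate for 24 h, with vehicle wells as negative controls. Positive controls were omeprazole for CYP1A2, phenobarbital for CYP2B6 and rifampicin for CYP3A4. mRNA was measured by TaqMan qRT-PCR normalised to PPIA (2^-ΔΔCT) and expressed as % of the positive control.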

[3] = Toxicity in rat by 5-day mini-tox study; settings: in vivo, 120 h
[4] = test system: Hepatitis B virus; experiment: Antiviral activity against HBV infected in BALB/c mouse hydrodynamic injection model hydrodynamically injected with replication-competent HBV DNA plasmid assessed as reduction in HBV DNA level in plasma at 3 mg/kg, po BID for 5 days by RT-qPCR analysis; assay type: functional, organism-based
Summary of the method: (§2)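 Used female BALB/c mice aged 6–8 weeks carrying an HBV genotype D genome delivered by tail-vein hydrodynamic plasmid injection. Animals received vehicle or drug orally at the stated frequency for 5 days. Plasma and liver were sampled at set time points, and HBV DNA was quantified by real-time qPCR. Error bars are SEM.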

[5] = Induction of CYP3A4 gene expression in cryopreserved human hepatocytes assessed as increase in CYP3A4 mRNA level at 1 uM incubated for 24 hrs by qRT-PCR analysis relative to rifampicin; assay type: ADME, cell-based; summary of the method: as §1
[6] = in vivo; settings: BALB/c, mouse, liver/plasma, po, 3 mg/kg
[7] = target: Voltage-gated inwardly rectifying potassium channel KCNH2 (Homo sapiens, UniProt Q12809); experiment: Inhibition of human ERG
[8] = Induction of CYP1A2 gene expression in cryopreserved human hepatocytes assessed as increase in CYP1A2 mRNA level at 1 uM incubated for 24 hrs by qRT-PCR analysis relative to omeprazole; assay type: ADME, cell-based; summary of the method: as §1
[9] = Induction of CYP3A4 gene expression in cryopreserved human hepatocytes assessed as increase in CYP3A4 mRNA level at 0.1 uM incubated for 24 hrs by qRT-PCR analysis relative to rifampicin; assay type: ADME, cell-based; summary of the method: as §1
[10] = Ionization constant (acid), pKa of the compound; assay type: physicochemical
[11] = test system: Hepatitis B virus; experiment: Antiviral activity against HBV infected in BALB/c mouse hydrodynamic injection model hydrodynamically injected with replication-competent HBV DNA plasmid assessed as reduction in HBV DNA level in liver at 12 mg/kg, po BID for 5 days by RT-qPCR analysis; assay type: functional, organism-based; summary of the method: as §2
[12] = AUC (0 to infinity) in BALB/c mouse at 1 mg/kg, iv by LC-MS/MS analysis; assay type: ADME, organism-based; parameters: dose 1 mg/kg, route intravenous, time infinity; settings: in vivo
Summary of the method: (§3)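 Female BALB/c mice (16–22 g; 12 animals) got a single IV dose of 1 mg/kg in 5% DMSO/40% PEG400/55% saline. Blood was taken into EDTA-K2 and spun at 2000 g for 5 min at 4 °C. Plasma was stored at -80 °C and quantified by LC–MS/MS. Parameters came from non-compartmental analysis, with BLQ values omitted.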

[13] = Apparent partition coefficient, logD of the compound at pH 7.4; assay type: physicochemical; settings: octanol/water
[14] = AUC (0 to infinity) in BALB/c mouse plasma at 3 mg/kg, po by LC-MS/MS analysis; assay type: ADME, organism-based; parameters: dose 3 mg/kg, route oral, time infinity
Summary of the method: (§4)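 Female BALB/c mice (16–22 g; 21 animals) got a single oral dose of 3 mg/kg in 2% Klucel, Tween 80, 0.1% parabens in water. EDTA-K2 plasma was taken at each time point. Livers were harvested right after blood sampling, rinsed in cold saline, weighed and snap-frozen. Both matrices were quantified by LC–MS/MS and analysed non-compartmentally, omitting BLQs.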

[15] = Unbound fraction in mouse plasma at 1000 nM incubated for 5 hrs by LC-MS/MS analysis detection based equilibrium dialysis assay; assay type: ADME, cell-free
Summary of the method: (§5)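 Equilibrium dialysis of pooled plasma against Soerensen buffer pH 7.4 used a 12–14 kDa cutoff membrane. Compounds were run in cassettes of 2–5 at 1000 nM total, with diazepam as the membrane-integrity control. Dialysis ran 5 h at 37 °C under 5% CO2, followed by LC–MS/MS of both compartments. Unbound fraction is the average of 3 tests.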

[16] = Induction of CYP1A2 gene expression in cryopreserved human hepatocytes assessed as increase in CYP1A2 mRNA level at 0.1 uM incubated for 24 hrs by qRT-PCR analysis relative to omeprazole; assay type: ADME, cell-based; summary of the method: as §1
[17] = Induction of CYP2B6 gene expression in cryopreserved human hepatocytes assessed as increase in CYP2B6 mRNA level at 10 uM incubated for 24 hrs by qRT-PCR analysis relative to phenobarbital
[18] = Induction of CYP1A2 gene expression in cryopreserved human hepatocytes assessed as increase in CYP1A2 mRNA level at 10 uM incubated for 24 hrs by qRT-PCR analysis relative to omeprazole; assay type: ADME, cell-based; summary of the method: as §1
[19] = Drug metabolism in cryopreserved human hepatocytes assessed as glucuronide conjugation of carboxylic acid group at 1 uM incubated up to 120 mins by LC-MS/MS analysis; assay type: ADME, cell-based, Hepatocyte; settings: 2 h
[20] = Volume of distribution at steady state in BALB/c mouse at 1 mg/kg, iv by LC-MS/MS analysis; assay type: ADME, organism-based; settings: in vivo, read-out: Vdss; summary of the method: as §3
[21] = Oral bioavailability in BALB/c mouse at 3 mg/kg by LC-MS/MS analysis; assay type: ADME, organism-based; settings: in vivo; summary of the method: as §4
[22] = AUC (0 to infinity) in BALB/c mouse liver at 3 mg/kg, po by LC-MS/MS analysis; assay type: ADME, organism-based; parameters: dose 3 mg/kg, route oral, time infinity; summary of the method: as §4
[23] = Unbound fraction in human plasma at 1000 nM incubated for 5 hrs by LC-MS/MS analysis detection based equilibrium dialysis assay; assay type: ADME, cell-free; summary of the method: as §5
[24] = Plasma clearance in BALB/c mouse at 1 mg/kg, iv by LC-MS/MS analysis; assay type: ADME, organism-based; summary of the method: as §3
[25] = Induction of CYP2B6 gene expression in cryopreserved human hepatocytes assessed as increase in CYP2B6 mRNA level at 1 uM incubated for 24 hrs by qRT-PCR analysis relative to phenobarbital
[26] = Induction of CYP2B6 gene expression in cryopreserved human hepatocytes assessed as increase in CYP2B6 mRNA level at 0.1 uM incubated for 24 hrs by qRT-PCR analysis relative to phenobarbital
[27] = Ionization constant (base), pKa of the compound; assay type: physicochemical
[28] = test system: Hepatitis B virus; experiment: Antiviral activity against HBV infected in BALB/c mouse hydrodynamic injection model hydrodynamically injected with replication-competent HBV DNA plasmid assessed as reduction in HBV DNA level in liver at 3 mg/kg, po BID for 5 days by RT-qPCR analysis; assay type: functional, organism-based; summary of the method: as §2
[29] = Permeability at 150 uM by PAMPA; assay type: ADME; settings: read-out: permeability
Summary of the method: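 PAMPA: DMSO stock was diluted to 150 µM (<2% DMSO) in donor buffer of 0.05 M MOPSO pH 6.5 with 0.5% glycocholic acid. The acceptor was 0.05 M MOPSO pH 6.5. The membrane was 10% egg lecithin with 0.5% cholesterol in dodecane. Donor and acceptor concentrations were read at start and at ~18 h; results in 10^-6 cm/s.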

[30] = Cmax in BALB/c mouse at 3 mg/kg, po by LC-MS/MS analysis; assay type: ADME, organism-based; parameters: dose 3 mg/kg, route oral; settings: in vivo; summary of the method: as §4
[31] = test system: Hepatitis B virus; experiment: Antiviral activity against HBV infected in BALB/c mouse hydrodynamic injection model hydrodynamically injected with replication-competent HBV DNA plasmid assessed as reduction in HBV DNA level in plasma at 12 mg/kg, po BID for 5 days by RT-qPCR analysis; assay type: functional, organism-based; summary of the method: as §2
[32] = Half life in BALB/c mouse at 1 mg/kg, iv by LC-MS/MS analysis; assay type: ADME, organism-based; settings: in vivo; summary of the method: as §3
[33] = Solubility in pH 6.5 phosphate buffer stirred for 1 hr and shaken for 2 hrs by HPLC-UV based LYSA solubility assay; assay type: physicochemical
Summary of the method: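 Duplicate samples from 10 mM DMSO stock were dried, taken up in 0.05 M phosphate pH 6.5, stirred 1 h, shaken 2 h and left overnight. They were then filtered and the filtrate plus a 1/10 dilution analysed by HPLC-UV. Quantification used a four-point calibration; results in µg/mL.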

Chain of Voltage-gated inwardly rectifying potassium channel KCNH2 (Q12809 whole entry): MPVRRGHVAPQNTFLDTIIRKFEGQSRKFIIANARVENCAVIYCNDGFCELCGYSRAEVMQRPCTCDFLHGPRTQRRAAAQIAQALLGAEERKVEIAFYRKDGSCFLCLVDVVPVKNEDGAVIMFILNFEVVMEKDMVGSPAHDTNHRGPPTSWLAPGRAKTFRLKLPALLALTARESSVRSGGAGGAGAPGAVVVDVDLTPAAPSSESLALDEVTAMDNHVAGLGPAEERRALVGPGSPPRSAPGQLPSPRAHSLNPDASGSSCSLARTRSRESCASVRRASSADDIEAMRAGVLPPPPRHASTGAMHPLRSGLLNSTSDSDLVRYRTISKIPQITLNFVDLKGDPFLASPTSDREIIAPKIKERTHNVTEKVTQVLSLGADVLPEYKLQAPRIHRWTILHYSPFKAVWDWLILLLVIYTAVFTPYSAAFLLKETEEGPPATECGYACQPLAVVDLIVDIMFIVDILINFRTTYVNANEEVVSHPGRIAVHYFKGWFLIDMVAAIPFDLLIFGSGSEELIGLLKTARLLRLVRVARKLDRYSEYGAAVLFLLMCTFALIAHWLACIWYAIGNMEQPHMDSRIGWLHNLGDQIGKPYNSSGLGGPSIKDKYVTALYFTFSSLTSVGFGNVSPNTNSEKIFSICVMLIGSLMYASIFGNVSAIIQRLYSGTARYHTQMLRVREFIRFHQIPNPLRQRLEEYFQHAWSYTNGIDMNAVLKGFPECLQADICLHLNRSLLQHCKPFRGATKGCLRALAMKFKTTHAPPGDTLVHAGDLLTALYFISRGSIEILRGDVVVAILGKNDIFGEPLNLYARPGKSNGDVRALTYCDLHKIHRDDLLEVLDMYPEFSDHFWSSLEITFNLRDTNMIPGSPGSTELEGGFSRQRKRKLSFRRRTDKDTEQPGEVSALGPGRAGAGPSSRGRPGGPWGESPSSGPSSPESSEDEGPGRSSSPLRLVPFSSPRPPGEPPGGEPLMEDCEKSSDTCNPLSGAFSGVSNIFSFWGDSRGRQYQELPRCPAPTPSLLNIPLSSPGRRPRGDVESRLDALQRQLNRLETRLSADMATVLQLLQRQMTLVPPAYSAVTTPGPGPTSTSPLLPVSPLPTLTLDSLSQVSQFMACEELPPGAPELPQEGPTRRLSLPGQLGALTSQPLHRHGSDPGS

Compound: COC(=O)C1=C(CN2CCOC[C@H]2C(=O)O)NC(c2nccs2)=N[C@H]1c1ccc(C)c(F)c1
CC50 at 120 h [1]: > 100 µM

Activity [2]: 52%
Compound: COC(=O)C1=C(CN2CC(F)(F)C[C@H]2C(=O)O)NC(c2nccs2)=N[C@H]1c1ccc(F)c(F)c1
CC50 at 120 h [1]: 56 µM

Activity [2]: 40%
Compound: CCOC(=O)C1=C(CN2CCOC[C@H]2C(=O)O)NC(c2nccs2)=N[C@H]1c1ccc(C)c(F)c1
CC50 at 120 h [1]: 85 µM

Compound: CCOC(=O)C1=C(CN2CCOC[C@H]2C(=O)O)NC(c2nccs2)=N[C@H]1c1ccc(F)cc1
Activity [2]: 85%
CC50 at 120 h [1]: 62 µM

Activity [2]: 73%
Compound: CCOC(=O)C1=C(CN2CCOC[C@H]2C(=O)O)NC(c2nccs2)=N[C@H]1c1ccc(Br)c(F)c1
CC50 at 120 h [1]: 14 µM

Activity [2]: 25%
Activity [5]: 7.5%
Kp [6]: 38
Activity [8]: 0.9%
Activity [9]: 2%
pKa [10]: 1.8
AUC(0-inf) [12]: 408 ng·h/mL
logD [13]: 0.38
AUC(0-inf) [14]: 527 ng·h/mL
fraction unbound at 5 h, 1 µM [15]: 0.04
Activity [16]: 1%
Activity [17]: 1.4%
Activity [18]: 1.7%
Drug metabolism [19]: Metabolite_Detected
Vd [20]: 2.7 L/kg
bioavailability [21]: 43.1%
AUC(0-inf) [22]: 20000 ng·h/mL
fraction unbound at 5 h, 1 µM [23]: 0.031
clearance [24]: 40.9 mL/min/kg
Activity [25]: 1.5%
Activity [26]: 1.3%
pKa [27]: 5.9
Papp at 150 µM [29]: 2.4 ×10⁻⁶ cm/s
Cmax [30]: 254 ng/mL
half-life [32]: 2.3 h
solubility [33]: > 631 µg/mL
Compound: COC(=O)C1=C(CN2CCOC[C@H]2C(=O)O)NC(c2nccs2)=N[C@H]1c1ccc(Cl)c(F)c1
Activity [3]: Non-Toxic
Activity [4]: Active
inhibition (INH) [7]: Not Active
CC50 at 120 h [1]: > 100 µM
Activity [11]: Active
Activity [28]: Active
Activity [31]: Active

Activity [2]: 135%
Compound: CCOC(=O)C1=C(CN2CCOC[C@H]2C(=O)O)NC(c2nccs2)=N[C@H]1c1ccc(F)cc1F
CC50 at 120 h [1]: > 100 µM

Activity [2]: 105%
Compound: CCOC(=O)C1=C(CN2CCOC[C@H]2C(=O)O)NC(c2nccs2)=N[C@H]1c1ccc(F)c(F)c1F
CC50 at 120 h [1]: 49 µM

Activity [2]: 111%
Compound: COC(=O)C1=C(CN2CCOC[C@H]2C(=O)O)N=C(c2nccs2)N[C@H]1c1ccc(F)cc1Cl
CC50 at 120 h [1]: > 100 µM

Activity [2]: 41%
Compound: CCOC(=O)C1=C(CN2CCOC[C@H]2C(=O)O)NC(c2nccs2)=N[C@H]1c1ccc(F)c(F)c1
CC50 at 120 h [1]: > 100 µM
